# Laboratory results as given in ChEMBL document CHEMBL4364260, “Discovery of Ziresovir as a Potent, Selective, and Orally Bioavailable Respiratory Syncytial Virus Fusion Protein Inhibitor” (J Med Chem, 2019).
# Columns and labels:
# [1] = Antiviral activity against Human respiratory syncytial virus A strain Long infected in human Hep2 cells assessed as reduction in virus induced cytopathic effect in presence of 10% FBS after 5 days by CCK-8 assay; assay type: functional, cell-based; conditions: HEp-2, 120 h
# Method in brief: (§1)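 HEp-2 cells seeded at 6000/well and infected the next day at MOI 0.02, a dose that gives about 90% CPE by day 5. Serial compound dilutions were present throughout, in standard medium with 10% FBS. Viability was read by CCK-8 at day 5, and EC50 is the concentration that cuts CPE by 50%.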
# [2] = AUC (0 to 24 hrs) in Wistar-Han rat at 10 mg/kg, po administered as single dose via gavage and measured up to 24 hrs by LC/MS/MS analysis; assay type: ADME, organism-based; design: dose 10 mg/kg, time < 24 hr, route oral; conditions: in vivo
# Method in brief: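 Single-dose PK in male Wistar-Han rats at 2 mg/kg iv or 10 mg/kg po, as a solution in 5% DMSO, 40% PEG400 and 55% 0.9% sodium chloride.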
# [3] = Volume of distribution at steady state in Wistar-Han rat at 2 mg/kg, iv or 10 mg/kg, po administered as single dose via gavage and measured up to 24 hrs by LC/MS/MS analysis; assay type: ADME, organism-based; conditions: in vivo, read-out: Vdss
# Method in brief: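 Male Wistar-Han rats, single dose, 2 mg/kg iv and 10 mg/kg po, run by standard procedures.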
# Influenza A virus = experiment: Antiviral activity against Influenza A virus H1N1 infected in human Hep2 cells assessed as reduction in virus induced cytopathic effect after 5 days by CCK-8 assay; assay type: functional; conditions: H1N1, HEp-2, 120 h
# Human orthopneumovirus = experiment: Antiviral activity against Human respiratory syncytial virus A2 infected in human Hep2 cells assessed as reduction in virus induced cytopathic effect after 5 days by CCK-8 assay; assay type: functional, organism-based; conditions: A2, HEp-2, 120 h
# Method in brief: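 CPE protection assay in HEp-2 cells, 6000 per well, infected next day with RSV at MOI 0.02 to give about 90% cytopathic effect after 5 days. Serial compound dilutions were present during incubation. Cell viability was measured by CCK-8 at day 5 to give EC50.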
# [4] = Antiviral activity against Human respiratory syncytial virus A 1177 clinical isolates infected in human Hep2 cells assessed as reduction in virus induced cytopathic effect in presence of 10% FBS after 5 days by CCK-8 assay; assay type: functional, cell-based; conditions: human respiratory syncytial virus, 1177, HEp-2, 120 h; method in brief: as §1
# [5] = Antiviral activity against Human respiratory syncytial virus B 821 clinical isolates infected in human Hep2 cells assessed as reduction in virus induced cytopathic effect in presence of 10% FBS after 5 days by CCK-8 assay; assay type: functional, cell-based; conditions: human respiratory syncytial virus, 821, HEp-2, 120 h; method in brief: as §1
# [6] = Half-life in CD-1 mouse plasma at 10 mg/kg/day, po administered via gavage and measured up to 24 hrs by LC/MS/MS analysis; assay type: ADME, organism-based
# [7] = Cmax in CD-1 mouse plasma at 10 mg/kg/day, po administered via gavage and measured up to 24 hrs by LC/MS/MS analysis; assay type: ADME, organism-based; design: dose 10 mg/kg/day, route oral
# [8] = Ratio of AUC (0 to 24 hrs) in lung to plasma of CD-1 mouse at 10 mg/kg, po administered via gavage by LC-MS/MS analysis; assay type: ADME, organism-based; conditions: read-out: Ratio AUC
# [9] = test system: Fusion glycoprotein F0 (Human respiratory syncytial virus A (strain A2)), P03420 [D489A]; experiment: Inhibition of Human respiratory syncytial virus Fusion protein D489A mutant expressed in Hep2 cells as reduction in virus induced cytopathic effect by CCK-8 assay; assay type: cell-based
# Method in brief: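 HEp-2 cells were seeded at 6000/well and infected with plaque-purified RSV carrying the F-protein mutation (D486N or D489A) at MOI 0.04, with serially diluted compound. Viability was read by CCK-8 absorbance at 450 nm/650 nm, and EC50/EC90 were derived from protection against virus-induced cytopathic effect.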
# [10] = Clearance in CD-1 mouse at 5 mg/kg, iv or 50 mg/kg, po; assay type: ADME, organism-based; conditions: in vivo
# Method in brief: (§2)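 Single-dose PK in CD-1 mice: 5 mg/kg iv, 50 mg/kg po. Dosed as a solution in 5% DMSO, 40% PEG400, 55% of 0.9% NaCl. Plasma CL, Vss, iv T1/2, AUC and F were derived.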
# [11] = Volume of distribution at steady state in Sprague-Dawley rat at 2 mg/kg, iv or 10 mg/kg, po; assay type: ADME, organism-based; conditions: in vivo, read-out: Vdss
# Method in brief: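 Rat single-dose PK: 2 mg/kg iv and 10 mg/kg po. Compound was given as a solution in 5% DMSO/40% PEG400/55% of 0.9% saline. Plasma CL, Vss, iv half-life, AUC and oral bioavailability were reported.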
# [12] = Volume of distribution at steady state in cynomolgus monkey at 2 mg/kg, iv or 10 mg/kg, po; assay type: ADME, organism-based, Macaca fascicularis; conditions: in vivo, read-out: Vdss
# Method in brief: (§3)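 Cynomolgus monkeys got single doses of 2 mg/kg iv and 10 mg/kg po as a solution in 12.5% captisol in water. Plasma CL, Vss, iv T1/2, AUC and oral F were derived.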
# [13] = Half-life in CD-1 mouse at 5 mg/kg, iv; assay type: ADME, organism-based; conditions: in vivo; method in brief: as §2
# [14] = Half-life in cynomolgus monkey at 2 mg/kg, iv; assay type: ADME, organism-based, Macaca fascicularis; conditions: in vivo; method in brief: as §3
# [15] = AUC (0 to 24 hrs) in Beagle dog at 10 mg/kg, po; assay type: ADME, organism-based, Canis lupus familiaris; design: dose 10 mg/kg, time < 24 hr, route oral; conditions: in vivo
# Method in brief: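 Single-dose PK. Dog received 1 mg/kg iv or 10 mg/kg po, and cynomolgus monkey received 2 mg/kg iv or 10 mg/kg po. Both were given as a solution in 12.5% captisol in water. Plasma AUC was taken from the oral arm, with CL, Vss, iv T1/2 and F also derived.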
# [16] = Oral bioavailability in Beagle dog at 10 mg/kg; assay type: ADME, organism-based, Canis lupus familiaris; conditions: in vivo
# Method in brief: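 Beagle dog single-dose PK at 1 mg/kg iv and 10 mg/kg po, dosed as a solution in 12.5% captisol in water. Plasma clearance, Vss, iv T1/2, AUC and F were reported.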
# [17] = Oral bioavailability in cynomolgus monkey at 10 mg/kg; assay type: ADME, organism-based, Macaca fascicularis; conditions: in vivo; method in brief: as §3
# [18] = target: Fusion glycoprotein F0 (human respiratory syncytial virus) (UniProt Q89535); experiment: Inhibition of Human respiratory syncytial virus Fusion protein assessed as reduction in protein-induced syncytia formation at 0.1 uM after 3 days by microscopic method relative to control
# Method in brief: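 Serially diluted compound was added to cells expressing RSV-F. Cell-cell fusion (syncytia) was scored by microscopy three days after compound addition.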
# [19] = Antiviral activity against Human respiratory syncytial virus A strain Long infected in BALB/c mouse assessed as log reduction in virus titer in lung at 12.5 mg/kg, po BID administered up to 8 hrs for 4 days relative to control; assay type: functional
# Method in brief: (§4)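 Six-week-old female BALB/c mice, housed specific-pathogen-free, were anesthetized intraperitoneally with ketamine/xylazine and given RSV Long strain intranasally (5×10^5 PFU in 100 µL). Oral dosing was twice daily (0 h and 8 h) for 4 days, 12 mice per group. Mice were then euthanized with CO₂ and lungs harvested for viral titer, compared with vehicle.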
# [20] = Antiviral activity against Human respiratory syncytial virus A strain Long infected in BALB/c mouse assessed as log reduction in virus titer in lung at 50 mg/kg, po BID administered up to 8 hrs for 4 days relative to control; assay type: functional; method in brief: as §4
smiles,measurement,setting,value
Cc1ccc2nc(N3CCS(=O)(=O)c4ccccc4C3)nc(NCC3(N)COC3)c2c1 [ZIRESOVIR],EC50,[1],3 nM
same,EC90,[1],5 nM
same,AUC(0-t) at 24 h,[2],906 ng·h/mL
same,Vd,[3],3.9 L/kg
same,EC90,Influenza A virus,> 100000 nM
same,EC50,Human orthopneumovirus,2 nM
same,EC90,Human orthopneumovirus,3 nM
same,EC50,[4],4 nM
same,EC90,[4],7 nM
same,EC50,[5],3 nM
same,EC90,[5],8 nM
same,half-life,[6],1.02 h
same,Cmax,[7],5090 ng/mL
same,Kp,[8],8.6
same,EC90,[9],10000 nM
same,clearance,[10],277 mL/min/kg
same,Vd,[11],3.9 L/kg
same,Vd,[12],1.9 L/kg
same,half-life,[13],0.4 h
same,half-life,[14],1 h
same,AUC(0-t) at 24 h,[15],1170 ng·h/mL
same,bioavailability,[16],26%
same,bioavailability,[17],22%
same,inhibition,[18],100%
same,FC,[19],>1
same,FC,[20],1.9
